# Published values of several laboratories.
# Protocols differ between the studies behind these lines.
# Organism: Candida albicans
# Effect on: microbial growth
SMILES,technique,strain,time,setting,MIC
N=C(N)N1CC=C(c2coc(C(=O)Nc3ccc(C4=CCN(C(=N)N)CC4)c(F)c3)c2)CC1,broth dilution,,48 h,clinical isolate,0.78 µg/mL
CCc1nc(N)nc(N)c1C#CCc1cc(OC)ccc1OC,resazurin,,,,250 µM
C[C@@H]1[C@H](O)[C@@H](C)/C=C/C=C/C=C/C=C/C=C/C=C/C=C/[C@H](O[C@@H]2O[C@H](C)[C@@H](O)[C@H](N)[C@@H]2O)C[C@@H]2O[C@](O)(C[C@@H](O)C[C@@H](O)[C@H](O)CC[C@@H](O)C[C@@H](O)CC(=O)O[C@H]1C)C[C@H](O)[C@H]2C(=O)O,broth dilution,,,,0.25 µg/mL
O=C(CCCCCC[P+](c1ccccc1)(c1ccccc1)c1ccccc1)Nc1ccc(O)c(O)c1.[Br-],broth dilution,ATCC90028,24 h,,32 µg/mL
CC1=NN(CNc2ccccc2[N+](=O)[O-])C(=O)C1=NNn1c(-c2ccccc2)nc2ccccc2c1=O,broth dilution,,,,50.4 µM
OC(Cn1cncn1)(Cn1cncn1)c1ccc(F)cc1F,broth dilution,ATCC90028,24 h,,0.125 µg/mL
NOCC(=O)O,,SC5314,,,1000 µg/mL
O=C1NN=C(N=Cc2ccc(O)cc2O)C1=NNn1c(-c2ccccc2)nc2ccccc2c1=O,broth dilution,,,,53.5 µM
O=C(CCCCCCCC[P+](c1ccccc1)(c1ccccc1)c1ccccc1)Nc1cc(O)c(O)c(O)c1.[Br-],broth dilution,ATCC90028,24 h,,> 32 µg/mL
CC1=NN(CNC(=O)c2ccccc2)C(=O)C1=NNn1c(-c2ccccc2)nc2ccccc2c1=O,broth dilution,,,,104 µM
O=C(CCCCCCCCCC[P+](c1ccccc1)(c1ccccc1)c1ccccc1)Nc1cc(O)c(O)c(O)c1.[Br-],broth dilution,ATCC90028,24 h,,8 µg/mL
CC(=O)NCN1N=C(C)C(=NNn2c(-c3ccccc3)nc3ccccc3c2=O)C1=O,broth dilution,,,,120 µM
CCOC(=O)CON,,SC5314,,,32 µg/mL
O=C(CCc1ccc(O)c(O)c1)NCCCCCCCC[P+](c1ccccc1)(c1ccccc1)c1ccccc1.[Br-],broth dilution,ATCC90028,24 h,,> 32 µg/mL
CC1=NN(CNc2ccc(Cl)cc2)C(=O)C1=NNn1c(-c2ccccc2)nc2ccccc2c1=O,broth dilution,,,,51.5 µM
